Data on three compounds can be found in article PMC9256809 (Molecular Cancer Therapeutics, 2022).

For one data set, the system named is Ba/F3 cells FLT3 D835Y. In words: Antiproliferative assay in Ba/F3 cells transfected with FLT3 variants. It is filed as cell-based. To be noted: Mus musculus, BaF3.
The test system of another data set is Ba/F3 cells FLT3- ITD. The data set is described as above. The conditions noted are these: for IC50: Mus musculus, BaF3. It is filed as cell-based, mouse.
Data set [1] has as its system Ba/F3 cells FLT3-ITD + F691L. The data set is described as above. The conditions noted are these: Mus musculus, BaF3. It is filed as cell-based.
The test system of data set [2] is Ba/F3 cells FLT3-ITD + D835Y. The description is as above. To be noted: Mus musculus, BaF3. It is filed as cell-based.
For data set [3], the system named is relapsed or refractory FLT3-mutated AML. The conditions noted are these: FLT3 inhibitor-naïve patients with relapsed or refractory FLT3-mutated AML; cited from earlier work.
The test system of the next data set is phosphorylation of FLT3. As to the kind of experiment: Western blot analysis of kinase inhibition. It is filed as cell-based. To be noted: Fig. 2B. In a few lines:
(§1)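 Cells were exposed to vehicle DMSO or a concentration range of test compound for 1 or 24 h, then lysed. Blots were probed for total and phosphorylated FLT3 (pY589/591), STAT5 (pY694) and ERK1/2 (pT202/204). Images are representative of 3 biological repeats.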
In general terms: A western blot detects proteins with antibodies after separation by electrophoresis.

Data set [4] deals with FLT3-mutant AML cell lines and the PDGFR-α mutant EOL-1 cell line. In words: Apoptosis by PARP cleavage. The format is cell-based, human. The conditions noted are these: all 3 FLT3-mutant AML cell lines and EOL-1. The procedure, abridged: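 Cells were treated with DMSO vehicle or test compound for 1 or 24 h, then lysed. Apoptosis was assessed by Western blot for PARP cleavage.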

The subject of another data set is HEL92.1.7. In words: Antiproliferative assay. The conditions noted are these: Homo sapiens, HEL 92.1.7, 72 h, read-out: Mean IC50. It is filed as cell-based. In a few lines:
(§2)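 Human AML lines from ATCC or DSMZ, STR-authenticated, mycoplasma-tested every 2 months and grown in source-recommended medium. Cells were exposed in four replicates to increasing concentrations of test compound for 72 h. Proliferation was read with the CellTiter 96 AQueous One (MTS) reagent.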

The target in data set [5] is hERG potassium ion channel (Homo sapiens, UniProt Q12809). As to the kind of experiment: hERG inhibition.
Data set [6] can be described thus: Phase I trial tolerability. It is filed as in vivo, patients with AML and MDS/MPN. To be noted: doses that yield plasma concentrations up to 1 μmol/L.
A further data set deals with MOLM-13. In words: Antiproliferative assay. It is filed as cell-based. To be noted: Homo sapiens, MOLM-13, 72 h, read-out: Mean IC50. The procedure, abridged: as §2
The next data set relates to phosphorylation of STAT5. As to the kind of experiment: Western blot analysis of kinase inhibition. The format is cell-based. The conditions noted are these: Fig. 2B. The procedure, abridged: as §1
For another data set, the system named is THP-1. In words: Antiproliferative assay. It is filed as cell-based. To be noted: Homo sapiens, THP-1, 72 h, read-out: Mean IC50. In a few lines: as §2
Data set [7] has as its system phosphorylation of ERK1/2. As to the kind of experiment: Western blot analysis of kinase inhibition. The format is cell-based. To be noted: Fig. 2B. In a few lines:
as §1

Another data set relates to EOL-1. In words: Antiproliferative assay. It is filed as cell-based. To be noted: Homo sapiens, EOL1, 72 h, read-out: Mean IC50. The procedure, abridged: as §2
A further data set has as its target FLT3– ITD (Homo sapiens, UniProt P36888, ITD). As to the kind of experiment: DiscoverX KINOMEscan competition binding.
Data set [8] concerns primary mononuclear cells from patients with AML. In words: Ex vivo cell viability assay. The conditions noted are these: Homo sapiens, read-out: median IC50, 186 primary samples from patients with AML. It is filed as cell-based.
The next data set deals with CYP3A4 (Homo sapiens, UniProt P08684). In words: Metabolism studies. It is filed as in vitro ADME.
The target in another data set is CYP3A5 (Homo sapiens, UniProt P20815). As to the kind of experiment: Metabolism studies. The format is in vitro ADME.
The next data set concerns the target ERBB (Homo sapiens, UniProt P04626). As to the kind of experiment: RBC enzymatic assay, ATP at Km. It is filed as biochemical. The procedure, abridged:
(§3)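 Recombinant kinases were assayed with ATP at each kinase's Km, and IC50 values were determined.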

The subject of data set [9] is MV4–11 FLT3-ITD xenograft. In words: MV4–11 subcutaneous xenograft study. The format is in vivo, BALB/c nu/nu mice.
A further data set concerns the target FLT3-ITD (Homo sapiens, UniProt P36888). In words: RBC enzymatic assay, ATP at Km. It is filed as biochemical. The procedure, abridged: as §3
The target of the next data set is TEC (Homo sapiens, UniProt P42680). As to the kind of experiment: RBC enzymatic assay, ATP at Km. It is filed as biochemical. In a few lines: as §3
A further data set addresses FLT3 ITD/F691L (Homo sapiens, UniProt P36888, F691L/ITD). In words: DiscoverX KINOMEscan competition binding.
A short description of data set [10]: 28-day GLP repeat-dose toxicology study. The format is in vivo. The conditions noted are these: dogs, up to highest dose tested of 600 mg/kg orally.
The next data set has as its target FLT3 (Homo sapiens, UniProt P36888). As to the kind of experiment: Plasma inhibition assay. The conditions noted are these: phase I doses yielding plasma concentrations up to 1 μmol/L.
Data set [11] is described as follows: Cardiovascular study in dogs. It is filed as in vivo.
Another data set addresses FLT3 D833Q (TKD) (Homo sapiens, UniProt P36888). As to the kind of experiment: DiscoverX KINOMEscan competition binding.
Data set [12] deals with samples from patients with MDS/MPN. As to the kind of experiment: Ex vivo cell viability assay. The format is cell-based. The conditions noted are these: Homo sapiens, read-out: median IC50. The procedure, abridged:
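Freshly isolated patient mononuclear cells (peripheral blood or bone marrow) were plated at 10,000 cells/well. They were given a seven-point, 3-fold dilution series from 10 to 0.0137 µmol/L, made from DMSO stocks, and incubated 3 days. Growth was read by MTS; absorbance was background-subtracted and normalised to untreated wells. IC50 was obtained per sample and the median taken.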

Chain of FLT3-ITD (P36888 564-993, change not shown): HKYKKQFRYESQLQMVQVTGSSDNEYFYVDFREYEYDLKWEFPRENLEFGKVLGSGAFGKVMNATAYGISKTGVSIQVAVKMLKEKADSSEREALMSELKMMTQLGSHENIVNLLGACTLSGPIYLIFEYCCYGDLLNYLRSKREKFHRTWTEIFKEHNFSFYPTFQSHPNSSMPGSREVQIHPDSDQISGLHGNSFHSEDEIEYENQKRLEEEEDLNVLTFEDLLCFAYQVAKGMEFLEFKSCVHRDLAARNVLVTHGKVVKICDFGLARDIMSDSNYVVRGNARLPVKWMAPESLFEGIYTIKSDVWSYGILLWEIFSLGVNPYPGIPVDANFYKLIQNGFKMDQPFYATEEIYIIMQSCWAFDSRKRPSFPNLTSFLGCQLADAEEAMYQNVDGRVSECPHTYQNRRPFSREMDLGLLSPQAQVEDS
Chain of ERBB (P04626 23-1255): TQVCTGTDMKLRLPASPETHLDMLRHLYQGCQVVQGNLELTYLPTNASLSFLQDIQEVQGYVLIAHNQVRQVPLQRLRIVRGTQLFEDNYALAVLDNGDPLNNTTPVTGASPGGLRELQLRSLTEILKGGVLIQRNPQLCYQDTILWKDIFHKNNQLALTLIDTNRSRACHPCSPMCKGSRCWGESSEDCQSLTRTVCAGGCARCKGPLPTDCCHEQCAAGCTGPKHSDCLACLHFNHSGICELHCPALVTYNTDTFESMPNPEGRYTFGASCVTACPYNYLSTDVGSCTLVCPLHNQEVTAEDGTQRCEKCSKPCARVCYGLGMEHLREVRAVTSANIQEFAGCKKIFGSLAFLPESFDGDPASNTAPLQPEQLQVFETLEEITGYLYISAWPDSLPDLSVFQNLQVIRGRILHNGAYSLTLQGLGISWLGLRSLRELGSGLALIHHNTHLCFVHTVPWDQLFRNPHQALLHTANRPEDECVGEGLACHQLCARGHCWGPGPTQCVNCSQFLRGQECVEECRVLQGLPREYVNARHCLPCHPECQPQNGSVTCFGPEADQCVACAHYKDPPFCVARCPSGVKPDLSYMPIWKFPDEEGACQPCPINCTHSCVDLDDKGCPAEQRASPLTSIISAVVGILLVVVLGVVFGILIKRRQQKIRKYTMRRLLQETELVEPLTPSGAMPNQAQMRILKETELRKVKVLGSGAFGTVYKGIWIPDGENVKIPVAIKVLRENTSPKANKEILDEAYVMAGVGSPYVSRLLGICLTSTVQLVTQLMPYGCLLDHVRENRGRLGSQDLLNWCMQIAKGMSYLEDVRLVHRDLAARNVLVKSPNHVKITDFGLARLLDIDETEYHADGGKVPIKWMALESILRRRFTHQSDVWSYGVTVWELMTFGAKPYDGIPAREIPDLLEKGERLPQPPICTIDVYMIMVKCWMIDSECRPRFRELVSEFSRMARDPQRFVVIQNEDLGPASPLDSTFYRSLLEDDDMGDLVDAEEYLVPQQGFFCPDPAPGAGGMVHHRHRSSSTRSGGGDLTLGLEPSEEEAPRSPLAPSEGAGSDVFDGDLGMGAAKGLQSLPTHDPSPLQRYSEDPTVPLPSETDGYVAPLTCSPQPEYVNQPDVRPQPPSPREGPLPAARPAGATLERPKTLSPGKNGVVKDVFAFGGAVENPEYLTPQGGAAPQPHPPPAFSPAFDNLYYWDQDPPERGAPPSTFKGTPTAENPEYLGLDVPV
Chain of FLT3– ITD (P36888 564-993, change not shown): as the sequence (P36888 564-993, change not shown) above
Chain of CYP3A4 (P08684 whole entry): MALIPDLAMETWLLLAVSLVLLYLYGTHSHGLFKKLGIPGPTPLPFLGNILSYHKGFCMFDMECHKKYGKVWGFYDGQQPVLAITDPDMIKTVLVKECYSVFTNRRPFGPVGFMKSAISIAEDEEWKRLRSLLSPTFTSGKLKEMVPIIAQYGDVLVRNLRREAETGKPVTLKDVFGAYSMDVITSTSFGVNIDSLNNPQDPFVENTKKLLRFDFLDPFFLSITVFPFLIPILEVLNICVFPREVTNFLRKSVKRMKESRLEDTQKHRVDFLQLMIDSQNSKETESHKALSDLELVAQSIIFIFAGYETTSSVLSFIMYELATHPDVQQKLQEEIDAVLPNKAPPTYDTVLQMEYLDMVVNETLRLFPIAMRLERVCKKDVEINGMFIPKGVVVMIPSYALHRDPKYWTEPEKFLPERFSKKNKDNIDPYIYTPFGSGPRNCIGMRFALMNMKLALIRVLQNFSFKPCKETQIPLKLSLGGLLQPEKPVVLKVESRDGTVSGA
Chain of hERG potassium ion channel (Q12809 whole entry): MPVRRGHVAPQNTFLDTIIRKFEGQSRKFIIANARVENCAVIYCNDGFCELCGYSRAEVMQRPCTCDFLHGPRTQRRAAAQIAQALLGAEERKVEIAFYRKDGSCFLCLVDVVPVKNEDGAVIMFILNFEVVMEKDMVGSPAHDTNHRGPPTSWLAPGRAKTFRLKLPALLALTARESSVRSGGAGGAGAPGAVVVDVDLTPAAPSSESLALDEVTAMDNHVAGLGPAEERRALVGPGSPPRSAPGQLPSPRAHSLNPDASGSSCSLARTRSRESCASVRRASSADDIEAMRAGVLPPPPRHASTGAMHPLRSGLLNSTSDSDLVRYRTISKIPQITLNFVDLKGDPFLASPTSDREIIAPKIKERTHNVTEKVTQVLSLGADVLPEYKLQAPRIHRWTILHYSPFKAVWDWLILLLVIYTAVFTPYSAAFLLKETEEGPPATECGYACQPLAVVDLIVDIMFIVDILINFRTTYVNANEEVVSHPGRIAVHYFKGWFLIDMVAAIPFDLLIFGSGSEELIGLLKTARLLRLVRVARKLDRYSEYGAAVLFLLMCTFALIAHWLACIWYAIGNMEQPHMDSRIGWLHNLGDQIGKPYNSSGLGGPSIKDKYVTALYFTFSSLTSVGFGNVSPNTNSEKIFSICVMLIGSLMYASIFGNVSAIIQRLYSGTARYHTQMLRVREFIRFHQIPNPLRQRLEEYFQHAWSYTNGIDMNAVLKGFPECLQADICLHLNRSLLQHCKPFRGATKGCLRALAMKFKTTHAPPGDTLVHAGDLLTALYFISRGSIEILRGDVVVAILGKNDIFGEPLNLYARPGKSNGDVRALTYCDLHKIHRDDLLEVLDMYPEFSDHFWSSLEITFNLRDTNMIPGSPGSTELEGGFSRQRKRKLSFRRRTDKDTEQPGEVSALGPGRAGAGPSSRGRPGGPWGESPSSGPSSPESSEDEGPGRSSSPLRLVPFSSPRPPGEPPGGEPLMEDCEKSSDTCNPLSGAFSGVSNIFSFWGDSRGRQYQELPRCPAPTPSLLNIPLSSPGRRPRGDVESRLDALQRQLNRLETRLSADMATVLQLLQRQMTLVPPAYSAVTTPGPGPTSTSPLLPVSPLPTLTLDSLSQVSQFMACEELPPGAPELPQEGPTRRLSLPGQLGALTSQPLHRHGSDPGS
Chain of FLT3 D833Q (TKD) (P36888 610-943, stated change not applied): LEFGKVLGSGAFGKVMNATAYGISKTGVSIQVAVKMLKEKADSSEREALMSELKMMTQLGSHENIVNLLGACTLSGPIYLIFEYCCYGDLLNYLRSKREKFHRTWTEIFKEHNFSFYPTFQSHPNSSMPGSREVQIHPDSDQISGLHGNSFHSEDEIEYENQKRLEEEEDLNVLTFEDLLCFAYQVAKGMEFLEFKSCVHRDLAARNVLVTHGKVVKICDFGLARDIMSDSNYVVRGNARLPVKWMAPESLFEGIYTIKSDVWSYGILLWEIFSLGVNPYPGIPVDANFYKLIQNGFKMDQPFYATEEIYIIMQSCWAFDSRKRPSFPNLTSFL
Chain of CYP3A5 (P20815 whole entry): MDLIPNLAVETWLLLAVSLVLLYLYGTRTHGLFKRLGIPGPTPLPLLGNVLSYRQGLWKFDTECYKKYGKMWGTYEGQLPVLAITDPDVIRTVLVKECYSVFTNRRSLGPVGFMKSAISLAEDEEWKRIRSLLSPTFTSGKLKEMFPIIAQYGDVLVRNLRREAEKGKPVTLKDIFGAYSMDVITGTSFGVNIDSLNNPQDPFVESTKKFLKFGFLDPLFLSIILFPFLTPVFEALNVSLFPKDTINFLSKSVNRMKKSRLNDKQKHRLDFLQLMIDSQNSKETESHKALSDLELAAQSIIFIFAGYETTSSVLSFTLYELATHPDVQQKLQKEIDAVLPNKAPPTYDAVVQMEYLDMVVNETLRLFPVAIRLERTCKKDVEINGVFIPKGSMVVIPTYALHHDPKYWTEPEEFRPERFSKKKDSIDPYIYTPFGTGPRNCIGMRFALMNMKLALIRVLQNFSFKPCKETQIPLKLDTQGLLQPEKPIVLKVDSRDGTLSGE
Chain of TEC (P42680 whole entry): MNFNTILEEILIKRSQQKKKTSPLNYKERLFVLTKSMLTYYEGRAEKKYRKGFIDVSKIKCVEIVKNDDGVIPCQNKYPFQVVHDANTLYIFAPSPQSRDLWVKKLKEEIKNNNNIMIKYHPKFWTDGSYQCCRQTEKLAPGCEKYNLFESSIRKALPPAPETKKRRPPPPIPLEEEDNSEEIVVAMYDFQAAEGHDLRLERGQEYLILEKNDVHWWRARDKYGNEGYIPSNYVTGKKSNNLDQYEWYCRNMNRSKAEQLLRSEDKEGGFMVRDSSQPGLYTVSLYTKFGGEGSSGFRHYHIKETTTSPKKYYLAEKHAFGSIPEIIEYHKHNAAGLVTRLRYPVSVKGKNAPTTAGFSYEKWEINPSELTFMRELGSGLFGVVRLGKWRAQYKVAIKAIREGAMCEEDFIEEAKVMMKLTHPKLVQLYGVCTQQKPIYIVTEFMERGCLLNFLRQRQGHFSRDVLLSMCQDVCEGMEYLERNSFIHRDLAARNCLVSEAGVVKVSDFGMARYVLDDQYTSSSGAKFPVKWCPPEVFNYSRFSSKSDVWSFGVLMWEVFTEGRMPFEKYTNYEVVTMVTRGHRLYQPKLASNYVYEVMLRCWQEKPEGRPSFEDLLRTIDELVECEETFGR
Chain of FLT3 ITD/F691L (P36888 564-993 F691L): as the sequence (P36888 564-993, change not shown) above, with F128L counted along it

As a reminder, the IC50 is the midpoint of a concentration-inhibition curve. On to `CC1(COc2ccc3c(c2)ncn3-c2ccc3cccc(N4CCC(N)CC4)c3n2)COC1` [Crenolanib, crenolanib], for which the IC50 was 831 ± 195 nM in the data set with Ba/F3 cells FLT3 D835Y, 38 ± 8 nM in the data set with Ba/F3 cells FLT3- ITD, 286 ± 9 nM in data set [1] and 37 ± 13 nM in data set [2].

For the compound `CCc1nc(C(N)=O)c(Nc2ccc(N3CCC(N4CCN(C)CC4)CC3)c(OC)c2)nc1NC1CCOCC1` [Gilteritinib, gilteritinib], the IC50 with Ba/F3 cells FLT3 D835Y was 521 ± 68 nM; in the data set on Ba/F3 cells FLT3- ITD, 28 ± 2 nM; in [1] it was 96 ± 6 nM; in [2], 9 ± 5 nM. Besides, the event-free survival in data set [3] is listed as 2.8 months. Besides, in data set [3], the response rate is on record as 34%.

The Kd is the constant that tells how readily two partners part at equilibrium. Regarding `Cc1cnc(-c2ccc(-c3ccc(NC(=O)Nc4c(F)cc(F)cc4F)cc3F)c3c2C(=O)NC3)[nH]1` [luxeptinib, Luxeptinib], in the data set on phosphorylation of FLT3, the “phosphorylation of FLT3” value is “potently reduces the phosphorylation”. Also, the “concentration inducing apoptosis (PARP cleavage)” value in [4] is at most 5 nmol/L. Moreover, the IC50 was found to be 4690 nM with HEL92.1.7; 0.395 nM in the data set with MOLM-13; 2970 nM in the data set on THP-1; 6 ± 0.4 nM in the data set on Ba/F3 cells FLT3 D835Y; 0.045 nM in the data set on EOL-1; 94.5 nM in data set [8]. The IC50 was over 1000 nM against ERBB; 0.8 nM at FLT3-ITD (FLT3-ITD, recombinant kinase with ATP concentration at the Km); 1 ± 0.2 nM in the data set with Ba/F3 cells FLT3- ITD; 139 nM against TEC; 9 ± 1 nM in [1]; 22 ± 9 nM in [2]. In addition, in data set [12], the IC50 was under 200 nM. The “inhibition of hERG potassium ion channel” value in data set [5] is recorded as “did not inhibit”. Moreover, the “tolerability in phase I trial” value in [6] is “generally well tolerated”. Further, the “phosphorylation of downstream STAT5” value in the data set on phosphorylation of STAT5 is listed as “reduces the phosphorylation”. In addition, in [7], the “phosphorylation of downstream ERK1/2” value is recorded as “reduces the phosphorylation”. For the same compound, the Kd on FLT3– ITD worked out at 3.1 nM; at FLT3 ITD/F691L, 16 nM; at FLT3 D833Q (TKD), 6.4 nM. In addition, the “involvement of CYP3A4 in metabolism” value on CYP3A4 is listed as “involved in the metabolism”. The “involvement of CYP3A5 in metabolism” value at CYP3A5 is listed as “involved in the metabolism”. For the same compound, the “mice with tumor growth completely suppressed out to 120 days” value in data set [9] (300 mg/kg twice a day, oral gavage, 28 days) is 10 of 11. In addition, the “weight loss or clinically apparent adverse events” value in data set [9] (doses up to 300 mg/kg twice a day, mice) is “No weight loss or clinically apparent adverse events”. The “Inhibition of tumor growth” value in data set [9] (lowest dose of 20 mg/kg/day, oral, 28 days) is recorded as “apparent”. Further, the “response of regrown tumors to second 28-day treatment” value in [9] (re-treatment at 300 mg/kg twice a day, 100 and 300 mg/kg groups) was “All tumors that regrew in these two groups responded”. The “fold lower inhibitory concentration for recombinant FLT-ITD than WT FLT3” value on FLT3-ITD (recombinant kinases) was found to be 10 fold. For the same compound, the “fold more potent than quizartinib” value in the data set with Ba/F3 cells FLT3- ITD (FLT3-ITD in the Ba/F3 system) was determined as 4 fold. Moreover, the “hematologic, cardiovascular or other organ toxicities” value in data set [10] was “No hematologic, cardiovascular or other organ toxicities were observed”. In addition, the “inhibition of FLT3 in a plasma inhibition assay” value against FLT3 is on record as “almost complete inhibition”. In addition, the “effect on QTc or any other parameter of heart function” value in data set [11] is recorded as “no effect”.
